# M18AAP inhibitor = blocks P. falciparum M18 aspartyl aminopeptidase; hit rate 1.2% among 290,000; inhibition, % at 7.35 µM; AID 1822; recombinant PfM18AAP, H-Glu-NHMec fluorogenic cleavage;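 active = inhibition above the campaign mean inhibition over all tested compounds plus 3 SD, cut at about 28% in these data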;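 note: 0% = plate median of test compound wells and 100% = 2 mM ZnCl2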
# p97 ATPase inh = human p97 ATPase inhibition; P55072; recombinant p97 ATPase, Kinase-Glo ATP luminescence, 3 h; inhibition, % at 8 µM; hit rate 0.42% among 220,000; in the data active = inhibition above about 15%;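 note: 0% = DMSO vehicle and 100% = wells lacking enzyme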
# Target sequence (P55072 whole entry, looked up): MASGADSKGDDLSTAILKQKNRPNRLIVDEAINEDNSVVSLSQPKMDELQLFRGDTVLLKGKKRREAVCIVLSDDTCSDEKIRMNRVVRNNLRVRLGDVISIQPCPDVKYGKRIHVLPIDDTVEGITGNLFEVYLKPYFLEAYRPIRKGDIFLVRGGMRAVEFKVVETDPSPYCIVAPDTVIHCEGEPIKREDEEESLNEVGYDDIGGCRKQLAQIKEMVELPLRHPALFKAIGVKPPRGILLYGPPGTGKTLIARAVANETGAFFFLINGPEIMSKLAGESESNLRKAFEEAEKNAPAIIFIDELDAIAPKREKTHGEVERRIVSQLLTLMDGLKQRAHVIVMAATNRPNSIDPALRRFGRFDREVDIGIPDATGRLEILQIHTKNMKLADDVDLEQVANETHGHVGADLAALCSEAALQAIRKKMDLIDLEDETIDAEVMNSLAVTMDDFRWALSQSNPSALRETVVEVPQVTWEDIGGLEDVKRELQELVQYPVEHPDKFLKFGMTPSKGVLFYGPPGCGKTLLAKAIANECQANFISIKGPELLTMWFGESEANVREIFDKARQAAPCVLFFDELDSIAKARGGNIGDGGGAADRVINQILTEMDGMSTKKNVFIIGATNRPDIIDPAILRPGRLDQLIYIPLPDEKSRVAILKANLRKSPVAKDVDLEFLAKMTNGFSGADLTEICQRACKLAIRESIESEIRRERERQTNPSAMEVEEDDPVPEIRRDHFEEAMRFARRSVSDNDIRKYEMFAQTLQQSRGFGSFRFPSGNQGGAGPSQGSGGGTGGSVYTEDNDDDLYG
# HCV NS3 hel inh = HCV NS3 helicase inhibition. AID 1800. hit rate 0.56% among 290,000. inhibition, % at 10.9 µM. NS3 helicase DNA unwinding, Cy5 molecular beacon fluorescence;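 active = inhibition above the mean of all tested compounds plus 3 SD, set per campaign, cut at about 35% in these data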;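 note: 0% = DMSO wells and 100% = thioflavine S control wells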
#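 assay system = NS3 helicase fragment of HCV | buffer or medium = MOPS pH 6.5, MgCl2, DTT, Tween20, BSA | timing = 60 min unwinding reaction at 25 °C after ATP addition | signal = Cy5 beacon fluorescence read at start and 1 h | read-out basis = % inhibition of unwinding | control set = low DMSO, high thioflavine S at 110 µM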
# XBP1 UPR activ = adaptive UPR (XBP1) activation; CHO-XBP1 luciferase reporter, IRE1-XBP1 UPR activation, luminescence; percent of tunicamycin response, DMSO as zero; activation, % at 20 µM; hit rate 0.33% among 330,000;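 active = versus positive control, 20 µM dose yields 30% or more activation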;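 note: 100% = tunicamycin at 10 µg/mL and 0% = DMSO only wells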
#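 Material: CHO cell line with stable XBP1 luciferase reporter; buffer or medium: F12 medium containing 10% fetal bovine serum; compound: single point, 20 µM final compound, 1% DMSO; incubation: 6 h treatment, 37 °C; measured by: glow luminescence from Steady-Glo reagent; evaluation: activation, % of tunicamycin; control set: tunicamycin high, DMSO low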
# UPR CHOP act = activators of apoptotic arm of unfolded protein response (CHOP). CHO-CHOP luciferase reporter, UPR activation, luminescence; percent of tunicamycin response over DMSO baseline. activation, % at 10 µM. hit rate 0.34% among 330,000. AID 449763;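 active = at 10 µM dose, activation of 40% or more, normalized to positive control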;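 note: 100% = tunicamycin at 10 µg/mL and 0% = DMSO alone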
#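 Evaluation: % reporter activation, DMSO baseline versus tunicamycin full activation; System: CHO-CHOP luciferase reporter cell line; Input: 500 cells/well; Incubation: 6 h compound treatment, 37 °C; Measured by: Steady-Glo luciferase luminescence; Dosing: one dose, 10 µM in 0.5% DMSO; Buffer or medium: F12 medium, 10% FBS; Benchmarks: positive tunicamycin 10 µg/mL, negative DMSO alone.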
# CHOP inhibitor = blocks CHOP induction under ER stress; inhibition, % at 10 µM; CHO-K1 CHOP-promoter luciferase, tunicamycin-induced, 15-18 h; hit rate 3.8% among 220,000;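 active = compounds that reduced the stress-induced luciferase reporter signal by more than about 70% of percent inhibition, limit read from the data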;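 note: 0% = tunicamycin plus vehicle and 100% = wells without tunicamycin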
# CHOP inh conf = confirmation of CHOP induction inhibitors. inhibition, % at 10 µM. shares compounds with CHOP inhibitor. CHO-CHOP promoter luciferase reporter, tunicamycin-induced, luminescence. hit rate 45% among 2,100. AID 504437;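 active = mean of three repeat readings of reporter signal inhibition above a set limit, cut at about 70% in these data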;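 note: 0% = tunicamycin plus vehicle and 100% = wells lacking tunicamycin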
# CHOP UPR conf = apoptotic UPR (CHOP) activation, confirmed; shares compounds with UPR CHOP act; CHO-CHOP cells, CHOP-luciferase reporter luminescence; percent of tunicamycin response, DMSO as zero; activation, % at 10 µM; hit rate 64% among 1,000; in the data active = activation above about 33%;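 note: 0% = DMSO wells and 100% = tunicamycin 10 µg/mL wells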
# XBP1 UPR conf = adaptive UPR (XBP1) activation, confirmed. shares compounds with XBP1 UPR activ. CHO-XBP1 IRE1-XBP1 luciferase reporter, luminescence. activation, % at 20 µM. hit rate 63% among 1,000. AID 485299;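 active = reporter signal at least 30% of the positive control's activation in two or more of four replicate wells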;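 note: plate controls were DMSO negative control for no effect and tunicamycin 10 µg/mL positive control for full effect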
# * = called active by the depositor; x = no result shown. The list is not random: actives were taken first. Their share in the collection is about 4.5%.
SMILES,M18AAP inhibitor,p97 ATPase inh,HCV NS3 hel inh,XBP1 UPR activ,UPR CHOP act,CHOP inhibitor,others
CCCCCCn1c(=O)c(C(=O)Nc2cnccn2)c(O)c2ccccc21,6,-1,8,4,14,96*,CHOP inh conf=120*
COC(=O)c1ccccc1NC(=O)N1C[C@@H]2C[C@@H](C1)c1cccc(=O)n1C2,-6,x,10,-1,0,x,
CN1C2CCC1/C(=C/c1ccccn1)C(=O)/C2=C\c1ccccn1,6,4,-14,x,x,108*,CHOP inh conf=111*
CCCCCc1nc2ccccc2c(=O)n1-c1ccccc1[N+](=O)[O-],2,-5,8,-3,2,-4,
Cc1ccccc1-n1c(O)c(C=NCCN2CCOCC2)c(=O)[nH]c1=O,-10,-4,3,-6,1,4,
O=c1c2ccccc2nc(/C=C/c2ccc([N+](=O)[O-])o2)n1-c1ccc(O)cc1,5,5,10,21,94*,-129,CHOP UPR conf=37*
N=C(N)c1c(O)n(C2CCCCC2)c(=O)n(C2CCCCC2)c1=O,7,1,-12,7,0,108*,CHOP inh conf=73*
CCc1ccc(N2C(=O)NC(=O)/C(=C\C=C\c3ccco3)C2=O)cc1,26,13,0,-4,167*,108*,CHOP UPR conf=229*
NS(=O)(=O)c1ccc(-c2ccc(C=C3C(=O)NC(=O)NC3=O)o2)cc1,15,x,26,-2,3,x,
COC(=O)C1=C(c2cccc(OC)c2OC)C[C@@H]2CC[C@H]1N2C(=O)NCCS(C)=O (some centres not stated),x,x,x,-1,-2,x,
COc1ccccc1-n1c(-c2ccccc2Br)nc2ccccc2c1=O,-9,x,-6,-4,0,x,
CCN(CC)S(=O)(=O)c1cccc(N=Nc2c(O)n(CC)c(=S)n(CC)c2=O)c1,0,-8,6,-2,0,15,
CCOc1ccc(N2C(=O)/C(=C\c3cccs3)C(=O)NC2=S)cc1,5,10,11,-7,268*,106*,CHOP inh conf=-100;CHOP UPR conf=63*
COC(=O)C1=C(c2ccc(S(C)(=O)=O)cc2)C[C@@H]2CC[C@H]1N2C(=O)NC1CCCCC1,x,x,x,0,2,x,
N=Cc1c(O)n(-c2cccc(Cl)c2)c(=O)[nH]c1=O,17,5,15,-2,40*,19,CHOP UPR conf=-1
C=C1C(=O)O[C@@H]2C[C@@H](C)[C@H]3C=CC(=O)[C@]3(O)C[C@@H]12,x,x,x,-4,61*,-20,CHOP UPR conf=24
O=C(Cn1cc(C(=O)c2ccccc2F)c2ccccc21)NC1CC1,3,3,0,-3,2,9,
CCN(CC)c1ccc(N=Cc2c(O)n(-c3ccc(Cl)cc3)c(=O)[nH]c2=O)cc1,3,-2,7,167*,31,48,XBP1 UPR conf=48*
O=C1CCN(C(=O)C(Cl)Cl)N1,3,-2,-1,4,-2,-4,
CN(C)C(=S)SSC(=S)N(C)C,22,12,8,x,x,106*,CHOP inh conf=-134
Cn1nccc1C(=O)N1CCC2(CC1)OCCO2,4,x,1,-7,2,x,
O=[N+]([O-])c1cc2c(cc1CNCCc1ccc3c(c1)OCO3)OCO2,9,6,1,-1,4,8,
O=c1cccc2n1CC1CC2CN(CC(O)CN2CC3CC(C2)c2cccc(=O)n2C3)C1 (configuration not stated),-4,x,13,-2,-2,x,
CN1CC(C(=O)c2ccc(F)cc2)C(c2ccc(F)cc2)C1 (configuration not stated),-2,x,-1,4,0,x,
Cc1ccccc1-n1c(C)nc2ccsc2c1=O,x,x,x,-1,0,x,
SMILES,M18AAP inhibitor,p97 ATPase inh,HCV NS3 hel inh,XBP1 UPR activ,UPR CHOP act,CHOP inhibitor,others
Cc1ccc(-c2cc(-c3ccc(C)cc3)[n+](-c3ccccc3)c(-c3ccc(C)cc3)c2)cc1,x,x,x,7,55*,x,CHOP UPR conf=69*
CCc1ccc(C(=O)C23CN4CN(CN(C4)C2)C3)cc1,0,-2,-13,1,0,1,
CCc1ccc(NP(=O)(Oc2ccccc2F)Oc2ccccc2F)cc1,-2,0,-7,-4,-1,98*,CHOP inh conf=102*
CSc1ncc(/C=C2/C(=O)NC(=O)N(c3ccc(C)cc3)C2=O)cn1,3,4,6,-3,-1,-4,
Cc1nc2cc(-c3ccc(Cl)cc3)nn2c(C)c1CCC(=O)N1CCC2(CC1)OCCO2,-1,0,0,x,x,x,
c1ccc(C2=NP(N3CCOCC3)(N3CCOCC3)=NC(N3CCOCC3)=N2)cc1,3,4,-2,x,x,3,
CC(C)N1CC=C(c2c[nH]c3ccccc23)CC1,-2,4,-9,48*,-4,25,XBP1 UPR conf=0
Cc1ccc(N2C(=O)NC(=O)/C(=C/c3cnn(-c4ccc(C)cc4)c3)C2=O)cc1,-2,7,0,3,87*,102*,CHOP inh conf=-79;CHOP UPR conf=93*
O=C1NC(=O)N(c2ccccc2)C(=O)/C1=C\C=C\c1ccccc1,-11,5,24,-1,175*,81*,CHOP UPR conf=63*
CCCCCc1nc2c(c(=O)c3ccccc3n2C)c(=O)n1C1CCCCCC1,-4,-2,2,61*,12,103*,XBP1 UPR conf=46*
CCOC(=O)C1=C(C)OC(N)=C(C#N)C12C(=O)Nc1ccc(C)cc12 (configuration not stated),1,3,6,2,-2,-3,
Cc1ccc(NP(=O)(Oc2ccccc2F)Oc2ccccc2F)cc1,-5,0,-12,-2,0,98*,CHOP inh conf=101*
C=C(C)[C@@]12OC3(c4ccccc4)O[C@@H]1C1[C@@H]4O[C@]4(CO)[C@@H](O)[C@]4(O)C(=O)C(C)=C[C@H]4[C@@]1(O3)[C@H](C)[C@H]2OC(=O)/C=C/C=C/c1ccccc1 (some centres not stated),x,x,x,47*,36,x,XBP1 UPR conf=61*
O=c1c2ccccc2nc(/C=C/c2ccccc2)n1-c1ccc(O)cc1,4,x,-6,5,1,x,
